One compound from ChEMBL document CHEMBL4382270, “Total Synthesis and Biological Evaluation of Sericetin for Protection against Cisplatin-Induced Acute Kidney Injury” (J Nat Prod, 2018) can be followed below.

Active and inactive are the calls of the source. No cut-off for these calls is given here.

The subject of series [1] is NRK-52E. Briefly: Protection against cisplatin-induced cytotoxicity in rat NRK-52E cells assessed as increase in cell viability at 20 uM after 24 hrs by MTT assay. Type of series: functional, cell-based. The essentials:
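NRK52E cells given test agent at 20 μM for 24 h, with or without cisplatin 30 μM. Vehicle is DMSO at 0.2% final. Viability read by MTT. Mean ± SEM, N = 3.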
(In general: Tetrazolium dyes change colour on reduction, which living cells bring about.)

For series [2], the system named is NRK-52E. As to the kind of experiment: Protection against cisplatin-induced cytotoxicity in rat NRK-52E cells assessed as improvement in morphological changes after 24 hrs by microscopic analysis. The series is classed as functional, cell-based. The essentials: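 Cells (NRK-52E) exposed to test agent at 0, 1, 10 or 50 μM plus cisplatin 30 μM for 24 h. Morphology then examined by light microscopy.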

Series [3] relates to NRK-52E. As to the kind of experiment: Protection against cisplatin-induced cytotoxicity in rat NRK-52E cells assessed as increase in cell viability after 24 hrs by MTT assay. The series is classed as functional, cell-based. A digest of the protocol: (§1)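 NRK-52E rat renal tubular epithelial cells (ATCC) exposed to test agent at 0, 1, 10 or 50 μM for 24 h, with or without cisplatin 30 μM (PBS stock). Viability measured by MTT. Mean ± SEM, N = 3.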

Series [4] relates to NRK-52E. As to the kind of experiment: Cytotoxicity against rat NRK-52E cells assessed as effect on cell viability at 1 to 50 uM after 24 hrs by MTT assay. Type of series: cell-based. The essentials: as §1
Series [5] relates to NRK-52E. Briefly: Protection against cisplatin-induced cell damage in rat NRK-52E cells assessed as reduction in reactive oxygen species generation at 10 uM after 24 hrs by DCF staining based fluorescence microscopic analysis. Type of series: functional. A digest of the protocol: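 NRK-52E cells co-treated with cisplatin 30 μM and test agent 10 μM for 24 h. ROS stained with CM-H2DCFDA (DCF) and imaged by fluorescence. Percent ROS derived from DCF signal by region-of-interest quantitation. Mean ± SEM, N = 3.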

Series [6] concerns NRK-52E. As to the kind of experiment: Protection against cisplatin-induced cell damage in rat NRK-52E cells assessed as reversal of mitochondrial membrane potential loss at 10 uM after 24 hrs by JC1 staining based fluorescence microscopic analysis. Type of series: functional. A digest of the protocol: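 After 24 h of cisplatin 30 μM with or without test agent 10 μM, NRK-52E cells stained with JC-1 and imaged by fluorescence microscopy. Red (aggregate) and green (monomer) signals quantified by ROI. Mean ± SEM, N = 3.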

The subject of series [7] is NRK-52E. Briefly: Protection against cisplatin-induced apoptosis in rat NRK-52E cells assessed as reduction in cleaved caspase-3 level at 10 uM after 24 hrs by Western blot analysis. The series is classed as functional, cell-based. The essentials: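 NRK-52E cells given cisplatin 30 μM with or without test agent 10 μM for 24 h. Cleaved (active) caspase-3 detected by Western blot and quantified by densitometry. Mean ± SEM, N = 3.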
A general note: Immunoblotting shows a protein as a band on a membrane.

Series [8] deals with Rattus norvegicus. As to the kind of experiment: Protection against cisplatin-induced […] in Sprague-Dawley rat assessed as reduction in cleaved caspase-3 level in kidneys at 1 mg/kg pretreated for 24 hrs followed by cisplatin challenge and subsequent qd dosing for 5 days measured 7 days post cisplatin challenge by Western blot analysis. Type of series: functional, organism-based. A digest of the protocol:
(§2)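 Male Sprague-Dawley rats (200 ± 10 g) received a single ip cisplatin dose of 6 mg/kg in saline. Test agent 1 mg/kg in 5% DMSO/0.9% saline given once 24 h before cisplatin, then daily for 5 days. Sacrifice on day 7. Read-outs: serum BUN and creatinine by clinical chemistry, kidney H&E histology, and cleaved caspase-3 by Western blot of kidney homogenate. N = 6/group.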

Series [9] has as its system Rattus norvegicus. As to the kind of experiment: Protection against cisplatin-induced […] in Sprague-Dawley rat assessed as reversal of histopathological changes in kidney at 1 mg/kg pretreated for 24 hrs followed by cisplatin challenge and subsequent qd dosing for 5 days measured 7 days post cisplatin challenge by H and E staining based light microscopic analysis. Type of series: functional, organism-based. A digest of the protocol: as §2

The test system of series [10] is Rattus norvegicus. Briefly: Protection against cisplatin-induced acute liver injury in Sprague-Dawley rat assessed as restoration of serum BUN levels at 1 mg/kg pretreated for 24 hrs followed by cisplatin challenge and subsequent qd dosing for 5 days measured 7 days post cisplatin challenge. Type of series: functional, organism-based. The settings on record: in the assay text read “acute kidney injury” for “acute liver injury”. The essentials:
as §2

The subject of series [11] is Rattus norvegicus. As to the kind of experiment: Protection against cisplatin-induced acute liver injury in Sprague-Dawley rat assessed as restoration of serum creatinine levels at 1 mg/kg pretreated for 24 hrs followed by cisplatin challenge and subsequent qd dosing for 5 days measured 7 days post cisplatin challenge. The series is classed as functional, organism-based. The settings on record: in the assay text read “acute kidney injury” for “acute liver injury”. The essentials: as §2

Series [12] can be described thus: Renal toxicity in Sprague-Dawley rat assessed as histopathological changes in kidney at 1 mg/kg administered once daily for 6 days by H and E staining based light microscopic analysis. The series is classed as organism-based. The settings on record: in vivo, 144 h. The essentials: (§3)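 Male Sprague-Dawley rats (200 ± 10 g) given test agent alone at 1 mg/kg in 5% DMSO/0.9% saline, once and then daily for 5 further days. Killed on day 7. Serum BUN and creatinine measured by clinical chemistry, and kidneys examined by H&E histology.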

A short description of series [13]: Renal toxicity in Sprague-Dawley rat assessed as change in serum BUN levels at 1 mg/kg administered once daily for 6 days. Type of series: organism-based. The settings on record: in vivo, 144 h. The essentials: as §3
Series [14] in a line: Renal toxicity in Sprague-Dawley rat assessed as change in serum creatinine levels at 1 mg/kg administered once daily for 6 days. Conditions: in vivo, 144 h. The series is classed as organism-based. A digest of the protocol: as §3

Turning to `CC(C)=CCOc1c2c(cc3oc(-c4ccccc4)c(OCc4ccccc4)c(=O)c13)OC(C)(C)C=C2`, the result in the series with NRK-52E [1], with NRK-52E [5], in the series with NRK-52E [6], in the series with NRK-52E [7], in the series with Rattus norvegicus [8] and in the series on Rattus norvegicus [9] was Active. For the same compound, the outcome in the series on Rattus norvegicus [10] and in the series on Rattus norvegicus [11] was Active. Moreover, the Activity result in the series on NRK-52E [2] is “Dose-dependent effect”; in the series on NRK-52E [3] it was “Dose-dependent effect”; in the series on NRK-52E [4] it was “Non-Toxic”; in series [12], “Non-Toxic”; in series [13] it was “Non-Toxic”; in series [14], “Non-Toxic”.
